# From PubChem
# Not all results are given here.
# Apaf1 activ: activators of human Apaf-1 apoptosome, primary screen, biochemical, DEVD-Rh110 fluorescence, uHTS | Apoptotic protease-activating factor 1 (Homo sapiens), O14727 | Apaf-1 apoptosome caspase-3 activation; active compounds read low | activity change, negative = activation, % at 20 µM | 330,000 tested, 0.31% active | AID 489031, 2010;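 active means activity change at or below -40% at 20 µM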
# Target sequence (O14727 whole entry, looked up): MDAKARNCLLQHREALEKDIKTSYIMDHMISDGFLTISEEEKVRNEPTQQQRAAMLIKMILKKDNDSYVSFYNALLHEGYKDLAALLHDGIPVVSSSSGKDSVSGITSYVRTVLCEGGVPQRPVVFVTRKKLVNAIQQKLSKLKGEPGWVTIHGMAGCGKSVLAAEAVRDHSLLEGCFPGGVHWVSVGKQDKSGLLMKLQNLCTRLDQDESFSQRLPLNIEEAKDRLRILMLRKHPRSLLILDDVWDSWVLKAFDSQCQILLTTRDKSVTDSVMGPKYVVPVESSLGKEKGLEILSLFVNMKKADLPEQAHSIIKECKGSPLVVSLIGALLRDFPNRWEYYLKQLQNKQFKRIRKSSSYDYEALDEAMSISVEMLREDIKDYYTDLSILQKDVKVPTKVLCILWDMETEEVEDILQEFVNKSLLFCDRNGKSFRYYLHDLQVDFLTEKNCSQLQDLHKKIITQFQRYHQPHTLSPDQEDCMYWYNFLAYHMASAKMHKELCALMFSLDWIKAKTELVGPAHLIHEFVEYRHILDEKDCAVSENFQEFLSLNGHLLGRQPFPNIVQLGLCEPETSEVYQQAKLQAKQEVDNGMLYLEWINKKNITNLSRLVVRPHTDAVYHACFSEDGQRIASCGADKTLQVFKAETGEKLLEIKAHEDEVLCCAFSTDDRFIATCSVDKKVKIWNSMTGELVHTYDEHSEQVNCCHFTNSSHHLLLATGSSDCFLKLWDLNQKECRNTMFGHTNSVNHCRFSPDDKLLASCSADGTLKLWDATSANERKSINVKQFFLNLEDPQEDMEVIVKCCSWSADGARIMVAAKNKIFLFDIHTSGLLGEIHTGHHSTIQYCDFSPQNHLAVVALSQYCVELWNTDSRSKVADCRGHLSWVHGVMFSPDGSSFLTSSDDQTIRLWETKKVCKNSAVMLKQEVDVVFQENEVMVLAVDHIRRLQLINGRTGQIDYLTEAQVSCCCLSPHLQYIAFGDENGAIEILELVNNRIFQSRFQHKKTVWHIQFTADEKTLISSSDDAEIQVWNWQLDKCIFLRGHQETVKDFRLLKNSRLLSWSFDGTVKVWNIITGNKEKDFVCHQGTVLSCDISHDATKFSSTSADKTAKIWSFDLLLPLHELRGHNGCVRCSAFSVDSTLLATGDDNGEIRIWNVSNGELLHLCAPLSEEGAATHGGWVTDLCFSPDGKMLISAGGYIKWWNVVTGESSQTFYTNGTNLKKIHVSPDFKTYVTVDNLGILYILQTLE
#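 Assay system – biochemical Apaf-1 apoptosome reconstitution · Medium – 20 mM HEPES buffer, pH 7.5, containing CHAPS and BSA · Incubation – 30 min preincubation, 50 min reaction, room temperature · Measured by – Caspase-3-released Rh110 fluorescence, 540 nm emission, 480 nm excitation · Read-out – Caspase-3 cleavage activity downstream of Apaf-1 activation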
# Rh110 act interf: Rh110 fluorescence interference by putative Apaf-1 activators, confirmation, artefact control for Apaf-1 activator project, biochemical, 20 µM; shares compounds with Apaf1 activ; fluorescence interference (activity change), % at 20 µM, hits read low; 980 tested, under 10 active; quenched caspase reaction, Ex480/Em540;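 active means mean activity change at or below -40% when tested at 20 µM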
# Apaf-1 act conf: Apaf-1 activators, single-dose retest, confirmation, biochemical, fluorescence, DEVD-Rh110, 20 µM. shares compounds with Apaf1 activ. activity change, negative = activation, % at 20 µM. AID 504617, 2011. 980 tested, 5% active. reconstituted apoptosome caspase-3 activity; active compounds read low;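 active means mean activity change at or below -40%, meaning activation of 40% or more, at 20 µM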
# Active calls of the source: *; . = no result shown.
SMILES,Apaf1 activ,Rh110 act interf,Apaf-1 act conf
NS(=O)(=O)c1ccc(NC(=O)c2ccc3nccnc3c2)cc1,-43.7*,0.6,2.5
CC(=O)c1c(O)cc(C)n(Cc2ccccc2)c1=O,-71.1*,10.4,8.8
C#CCOCCOCCOCCNc1nc(N2CCN(C(=O)[C@H]([C@@H](C)CC)n3cc([C@@H](N)Cc4ccc(O)cc4)nn3)CC2)nc(N2CCN(C(=O)[C@H](CCCCN)n3cc([C@@H](N)CO)nn3)CC2)n1,52.3,.,.
CN1CCN(c2cc3c(c4c2[nH]c2ccccc24)C(=O)CC(C)(C)C3)CC1,50.4,.,.
COc1cc(OC)c2c(-c3ccccc3)cc(=O)oc2c1C(CCN1CCCC(C)C1)c1ccc2c(c1)OCO2 (stereo not drawn),56.2,.,.
O=C(CCn1c2c(c3ccccc31)CCCC2)NNC(=O)c1ccc(Cl)c([N+](=O)[O-])c1,88.6,.,.
Cc1ccc(/C=N/NC(=O)c2ccncc2)cc1,-499.0*,-5.4,5.1
CCOCCCn1c(SCC(=O)Nc2cc(C(C)(C)C)nn2-c2ccccc2)nc2ccccc2c1=O,40.4,.,.
O=c1[nH]c(C2CCN(S(=O)(=O)c3ccc(C(F)(F)F)cc3)CC2)nc2c1nnn2Cc1ccc(F)cc1,41.2,.,.
Cc1ccc(S(=O)(=O)NCc2ccccc2)cc1C(=O)N1CCN(c2ccccc2)CC1,58.3,.,.
COc1ccc([N+](=O)[O-])cc1NC1C2CC3CC(C2)CC1C3 (stereo not drawn),-522.4*,9.2,12.1
CCOC(=O)CNC(=O)C1c2ccccc2C(=O)N(c2ccc(OC)cc2)C1c1ccc(OC)cc1 (stereo not drawn),-41.9*,-0.3,12.0
CCCC(C(=O)NC(C)(C)C)N(Cc1ccc(F)cc1)C(=O)c1snc(C(N)=O)c1N (stereo not drawn),-107.9*,14.2,14.5
COc1ccc(C(CNC(=O)c2cccc(S(=O)(=O)N(C)c3ccccc3)c2)N2CCCC2)cc1 (stereo not drawn),43.5,.,.
Oc1ccc(N=Cc2ccc(O)c(O)c2)cc1,75.0,.,.
CCN(CC(=O)Nc1ccc2c(c1)OCCO2)C(=O)/C=C/c1ccc(OC)cc1OC,64.0,.,.
COc1ccc(CNC(=O)c2c(C)oc3c2C(=O)c2ccccc2C3=O)cc1,67.2,.,.
CCCC1=Nc2cc(C(=O)NCCCOCC)ccc2Sc2ccccc21,45.4,.,.
CCCCCNC(=O)c1cn(CC)c2cc(N3CCN(C)CC3)c(F)cc2c1=O,-72.1*,5.3,13.9
CC1(C)Cc2c(sc3nc(N/N=C/c4ccccc4)[nH]c(=O)c23)CO1,-235.6*,3.7,12.1
Cc1ccc(CNc2ccc(O)cc2)cc1,93.6,.,.
NC1=NC[C@H](Cc2ccccc2)N1CCCCC1CCCCC1,66.9,.,.
COc1ccc(-n2nc(C(=O)NCC(=O)NC3CCCCCC3)c3ccccc3c2=O)c(OC)c1,47.9,.,.
CN(C)S(=O)(=O)Oc1cccc(C(=O)Nc2ccc(Cl)c(Cl)c2)c1,-40.4*,2.3,14.3
Cc1ccc(NC(=S)Nc2cccc3cnccc23)c(C)c1,96.4,.,.
SMILES,Apaf1 activ,Rh110 act interf,Apaf-1 act conf
Cc1ccc(S(=O)(=O)N(C)C)cc1NC(=O)CSc1nc2ncc(Cl)cc2[nH]1,-110.6*,2.7,19.0
CCC(C)Nc1ccc(NC(C)CC)cc1 (stereo not drawn),42.7,.,.
CC(Nc1cccc2ccccc12)C(=O)N/N=C/c1ccccn1 (stereo not drawn),95.3,.,.
CC/C(=C(/CC)c1ccc(O)cc1)c1ccc(O)cc1,-151.0*,.,.
CN(C)CCCN1c2ccccc2Sc2ccc(Cl)cc21,42.5,.,.
COCc1cc(=O)[nH]c(Sc2c(-c3ccccc3)c3ccc(Cl)cc3[nH]c2=O)n1,-49.5*,10.1,10.9
Fc1ccc(-[n+]2nc(Nc3ccccc3)sc2-c2c3ccccc3cc3ccccc23)cc1,42.5,.,.
Cc1[nH]n(-c2ccccc2)c(=O)c1C(C[N+](=O)[O-])c1ccccc1Cl (stereo not drawn),79.1,.,.
Cc1cc(C)c(C#N)c(SCC(=O)Nc2nonc2N)n1,63.6,.,.
CCN1CCc2c(sc(NC(=O)c3ccc4ccccc4c3)c2C(N)=O)C1,40.3,.,.
COc1ccc(S(N)(=O)=O)cc1-c1nnc2c3ccccc3c(C)nn12,-54.3*,14.0,13.3
CCN(Cc1ccccc1)C(=O)c1cccc(S(=O)(=O)N2CCN(c3ccc(F)cc3)CC2)c1,42.1,.,.
Cc1ccc(-c2cc(C(=O)NCCCN3CCOCC3)c3ccc(Cl)c(C)c3n2)cc1,55.5,.,.
C#CCOCCOCCOCCNc1nc(N2CCN(C(=O)CCCCCCCCCCNC(=O)[C@H]([C@@H](C)CC)n3cc(CCCCN=C(N)N)nn3)CC2)nc(N2CCN(C(=O)CCCCCCCCCCNC(=O)[C@H]([C@@H](C)CC)n3cc(CCCCN=C(N)N)nn3)CC2)n1,41.3,.,.
O=C(O)CCNc1cc(N2CCN(C(=O)c3ccco3)CC2)c2noc3c2c1C(=O)c1ccccc1-3,81.3,.,.
COC(=O)c1c(C(C)=O)c(C)n(C)c1C,-343.1*,-1.3,10.9
CCOC(=O)N1CCC(Nc2c(-c3ccc(C)c(C)c3)c(=O)c2=O)CC1,-201.7*,10.2,12.4
